In ChEMBL document CHEMBL3763019, “Discovery of benzenesulfonamide derivatives as potent PI3K/mTOR dual inhibitors with in vivo efficacies against hepatocellular carcinoma” (Bioorg Med Chem, 2016):

Experiments:
MDA-MB-231 = experiment: Antiproliferative activity against human MDA-MB-231 cells incubated for 48 hrs by sulforhodamine B assay; assay type: functional; conditions: MDA-MB-231, 48 h
Outline: (§1)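 Run externally by the US National Cancer Institute as part of its 60 human cancer cell line cytotoxicity screen (NCI-60).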

[1] = Antiproliferative activity against human OVCAR3 cells incubated for 48 hrs by sulforhodamine B assay; assay type: functional; conditions: OVCAR-3, 48 h; outline: as §1
[2] = Antiproliferative activity against human SF268 cells incubated for 48 hrs by sulforhodamine B assay; assay type: functional; conditions: SF-268, 48 h; outline: as §1
[3] = Antiproliferative activity against human TK10 cells incubated for 48 hrs by sulforhodamine B assay; assay type: functional; conditions: TK-10, 48 h
[4] = Antiproliferative activity against human HCT15 cells incubated for 48 hrs by sulforhodamine B assay; assay type: functional; conditions: HCT-15, 48 h; outline: as §1
[5] = target: T1, Phosphatidylinositol 4,5-bisphosphate 3-kinase catalytic subunit delta isoform (Homo sapiens) (UniProt O00329); experiment: Inhibition of PI3K-delta (unknown origin) using PIP2 as substrate at 10 nM incubated for 1 hr by Kinase-Glo luminescent kinase assay
T1 sequence (whole entry): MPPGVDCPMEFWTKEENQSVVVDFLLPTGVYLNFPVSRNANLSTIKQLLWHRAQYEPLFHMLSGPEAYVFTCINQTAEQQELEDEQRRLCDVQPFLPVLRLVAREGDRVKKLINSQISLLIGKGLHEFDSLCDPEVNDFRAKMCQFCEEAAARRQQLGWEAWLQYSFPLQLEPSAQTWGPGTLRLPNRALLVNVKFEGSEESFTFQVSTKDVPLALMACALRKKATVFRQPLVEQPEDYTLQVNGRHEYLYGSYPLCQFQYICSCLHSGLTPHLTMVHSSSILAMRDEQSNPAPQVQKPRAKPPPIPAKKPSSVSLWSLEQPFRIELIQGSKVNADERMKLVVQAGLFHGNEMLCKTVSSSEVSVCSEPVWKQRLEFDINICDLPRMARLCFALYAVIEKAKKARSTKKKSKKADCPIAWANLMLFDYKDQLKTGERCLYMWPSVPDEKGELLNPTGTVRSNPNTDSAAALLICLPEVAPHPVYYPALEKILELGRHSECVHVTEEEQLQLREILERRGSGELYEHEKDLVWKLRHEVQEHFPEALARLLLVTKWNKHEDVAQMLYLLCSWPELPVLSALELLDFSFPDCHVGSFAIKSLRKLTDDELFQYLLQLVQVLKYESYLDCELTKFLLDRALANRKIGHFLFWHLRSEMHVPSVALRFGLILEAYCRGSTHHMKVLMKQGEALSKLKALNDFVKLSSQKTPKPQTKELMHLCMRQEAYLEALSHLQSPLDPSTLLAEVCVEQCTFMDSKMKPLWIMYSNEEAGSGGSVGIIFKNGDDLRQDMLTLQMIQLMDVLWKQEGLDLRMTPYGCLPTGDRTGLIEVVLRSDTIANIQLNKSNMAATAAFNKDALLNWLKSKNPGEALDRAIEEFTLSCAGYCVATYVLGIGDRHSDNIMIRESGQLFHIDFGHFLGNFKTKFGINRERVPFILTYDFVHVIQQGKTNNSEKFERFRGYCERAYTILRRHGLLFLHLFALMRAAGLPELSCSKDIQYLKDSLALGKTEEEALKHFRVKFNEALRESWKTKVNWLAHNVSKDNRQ
Outline: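 Final PIP2 was 50 µM and ATP 25 µM; PI3Kδ was 1.65 nM. Reactions ran 1 h at room temperature, then Kinase-Glo was added for 15 min before reading luminescence. Percent inhibition was derived from RLU. Dose-response used ten 3-fold dilutions (top 100 or 500 nM) in duplicate.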

ACHN = experiment: Antiproliferative activity against human ACHN cells incubated for 48 hrs by sulforhodamine B assay; assay type: functional; outline: as §1
[6] = Antiproliferative activity against human SF295 cells incubated for 48 hrs by sulforhodamine B assay; assay type: functional; conditions: SF-295, 48 h; outline: as §1
A549 [7] = experiment: Cytotoxicity against human A549 cells after 72 hrs by MTT assay; assay type: functional, cell-based; conditions: A549, 72 h
Outline: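 Log-phase cells at 40,000–50,000 cells/mL in DMEM with 10% FBS and antibiotics were seeded and cultured overnight at 37 °C, 5% CO₂. Compounds were diluted in DMSO/PBS from 10^-4 to 10^-9 M and applied for 72 h. MTT (5 mg/mL stock) was then added for 4 h and absorbance read at 570 nm. IC50 came from nonlinear regression on triplicate wells, averaged.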

A498 = experiment: Antiproliferative activity against human A498 cells incubated for 48 hrs by sulforhodamine B assay; assay type: functional; conditions: A498, 48 h; outline: as §1
A549 [8] = experiment: Antiproliferative activity against human A549 cells incubated for 48 hrs by sulforhodamine B assay; assay type: functional; conditions: A549, 48 h; outline: as §1
MCF7 = experiment: Antiproliferative activity against human MCF7 cells incubated for 48 hrs by sulforhodamine B assay; assay type: functional; conditions: MCF7, 48 h; outline: as §1
KM12 = experiment: Antiproliferative activity against human KM12 cells incubated for 48 hrs by sulforhodamine B assay; assay type: functional; conditions: KM12, 48 h; outline: as §1
[9] = Antiproliferative activity against human HCC2998 cells incubated for 48 hrs by sulforhodamine B assay; assay type: functional; conditions: HCC 2998, 48 h; outline: as §1
M14 = experiment: Antiproliferative activity against human M14 cells incubated for 48 hrs by sulforhodamine B assay; assay type: functional; conditions: M14, 48 h; outline: as §1
[10] = Antiproliferative activity against human IGROV1 cells incubated for 48 hrs by sulforhodamine B assay; assay type: functional; conditions: IGROV-1, 48 h
SR = experiment: Antiproliferative activity against human SR cells incubated for 48 hrs by sulforhodamine B assay; assay type: functional; outline: as §1
[11] = target: Phosphatidylinositol 4,5-bisphosphate 3-kinase catalytic subunit beta isoform (Homo sapiens, UniProt P42338); experiment: Inhibition of PI3K-beta (unknown origin) after 40 mins by ADP-Glo luminescent kinase assay
Outline: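 ADP-Glo reagent stopped the reaction (40 min), then detection reagent was added (60 min) and luminescence read. Percent inhibition was derived from RLU.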

[12] = Antiproliferative activity against human HCT116 cells incubated for 48 hrs by sulforhodamine B assay; assay type: functional; conditions: HCT-116, 48 h; outline: as §1
[13] = read-out: pLC50 (the source's name) (converted)

Chain of Phosphatidylinositol 4,5-bisphosphate 3-kinase catalytic subunit beta isoform (P42338 whole entry, canonical isoform): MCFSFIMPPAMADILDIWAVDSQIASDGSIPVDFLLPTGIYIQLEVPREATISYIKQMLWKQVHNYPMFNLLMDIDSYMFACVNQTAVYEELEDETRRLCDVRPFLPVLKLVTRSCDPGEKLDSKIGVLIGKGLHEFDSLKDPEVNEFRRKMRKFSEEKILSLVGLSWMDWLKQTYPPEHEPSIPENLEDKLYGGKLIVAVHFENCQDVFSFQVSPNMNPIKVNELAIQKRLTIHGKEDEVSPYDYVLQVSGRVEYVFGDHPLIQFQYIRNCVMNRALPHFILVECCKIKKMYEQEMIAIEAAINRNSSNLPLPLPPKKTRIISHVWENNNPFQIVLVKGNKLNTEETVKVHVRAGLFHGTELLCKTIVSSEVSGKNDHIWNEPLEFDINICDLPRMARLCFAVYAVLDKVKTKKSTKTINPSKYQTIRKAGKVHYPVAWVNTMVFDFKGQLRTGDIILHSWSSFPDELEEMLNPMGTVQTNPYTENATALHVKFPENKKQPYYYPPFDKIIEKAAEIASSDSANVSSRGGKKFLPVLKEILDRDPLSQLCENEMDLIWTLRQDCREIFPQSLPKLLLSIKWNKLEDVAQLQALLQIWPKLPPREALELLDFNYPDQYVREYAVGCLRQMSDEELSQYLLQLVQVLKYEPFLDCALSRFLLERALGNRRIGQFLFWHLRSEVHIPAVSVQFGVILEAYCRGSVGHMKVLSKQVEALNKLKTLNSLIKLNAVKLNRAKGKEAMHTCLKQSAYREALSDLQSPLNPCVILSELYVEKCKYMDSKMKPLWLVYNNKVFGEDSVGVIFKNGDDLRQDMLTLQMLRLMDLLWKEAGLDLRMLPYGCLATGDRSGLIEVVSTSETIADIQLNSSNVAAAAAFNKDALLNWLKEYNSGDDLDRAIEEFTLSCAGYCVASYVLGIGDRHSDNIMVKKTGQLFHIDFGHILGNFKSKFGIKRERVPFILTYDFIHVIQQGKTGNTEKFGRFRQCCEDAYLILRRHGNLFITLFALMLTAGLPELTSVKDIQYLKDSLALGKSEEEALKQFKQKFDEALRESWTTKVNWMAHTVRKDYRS

COc1ncc(-c2ccc3nccc(C#CCN4CCN(S(C)(=O)=O)CC4)c3c2)cc1NS(=O)(=O)c1ccc(F)cc1F
GI50 (MDA-MB-231): 437 nM | CC50 (MDA-MB-231; [13]): 72400 nM | TGI (MDA-MB-231; read-out: pTGI (converted)): 19500 nM | GI50 [1]: 51.3 nM | CC50 [1, 13]: 6610 nM | TGI ([1]; read-out: pTGI (converted)): 1100 nM | GI50 [2]: 110 nM | CC50 [2, 13]: 25100 nM | TGI ([2]; read-out: pTGI (converted)): 2880 nM | GI50 [3]: 11.8 nM | CC50 [3, 13]: 38900 nM | GI50 [4]: 55 nM | CC50 [4, 13]: 6610 nM | TGI ([4]; read-out: pTGI (converted)): 1350 nM | inhibition [5]: 25.8% | GI50 (ACHN): 45.7 nM | CC50 (ACHN; [13]): 34700 nM | TGI (ACHN; read-out: pTGI (converted)): 6920 nM | GI50 [6]: 74.1 nM | CC50 [6, 13]: 29500 nM | TGI ([6]; read-out: pTGI (converted)): 1000 nM | IC50 (A549 [7]): 1780 nM | GI50 (A498): 37.1 nM | CC50 (A498; [13]): 2190 nM | TGI (A498; read-out: pTGI (converted)): 245 nM | GI50 (A549 [8]): 72.4 nM | CC50 (A549 [8]; [13]): 44700 nM | TGI (A549 [8]; read-out: pTGI (converted)): 5500 nM | GI50 (MCF7): < 10 nM | CC50 (MCF7; [13]): 49000 nM | TGI (MCF7; read-out: pTGI (converted)): 1780 nM | GI50 (KM12): 275 nM | CC50 (KM12; [13]): 4790 nM | TGI (KM12; read-out: pTGI (converted)): 1480 nM | GI50 [9]: 61.7 nM | CC50 [9, 13]: 3980 nM | TGI ([9]; read-out: pTGI (converted)): 1120 nM | GI50 (M14): 72.4 nM | CC50 (M14; [13]): 19100 nM | TGI (M14; read-out: pTGI (converted)): 1580 nM | GI50 [10]: < 10 nM | CC50 [10, 13]: > 100000 nM | GI50 (SR): 251 nM | CC50 (SR; [13]): > 100000 nM | TGI (SR; read-out: pTGI (converted)): 15500 nM | IC50 [11]: 9.4 nM | GI50 [12]: 138 nM | CC50 [12, 13]: 5750 nM | TGI ([12]; read-out: pTGI (converted)): 1660 nM
